Data: ChEMBL document CHEMBL1799944, “New 2-heterocyclyl-imidazo[2,1-i]purin-5-one derivatives as potent and selective human A3 adenosine receptor antagonists” (J Med Chem, 2011)

Assays:
[1] = molecular target: T1, Adenosine receptor A1 (Homo sapiens, UniProt P30542); experiment: Displacement of [3H]DPCPX from human adenosine A1 receptor expressed in CHO cells after 120 mins by scintillation spectrometry; type: cell-based
T1 sequence (P30542 whole entry): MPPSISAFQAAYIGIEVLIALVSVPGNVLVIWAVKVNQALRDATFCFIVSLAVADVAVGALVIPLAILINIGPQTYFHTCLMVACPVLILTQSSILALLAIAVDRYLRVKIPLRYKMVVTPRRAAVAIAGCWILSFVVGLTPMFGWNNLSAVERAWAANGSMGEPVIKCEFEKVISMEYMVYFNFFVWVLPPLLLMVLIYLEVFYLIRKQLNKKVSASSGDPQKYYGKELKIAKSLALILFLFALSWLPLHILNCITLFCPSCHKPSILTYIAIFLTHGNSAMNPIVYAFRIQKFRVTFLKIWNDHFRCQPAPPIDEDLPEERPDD
Method in brief: (§1)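 hA1 CHO membranes (50 μg protein/assay) in 50 mM Tris HCl pH 7.4, pretreated with adenosine deaminase 2 UI/mL for 30 min at 37 °C. Incubated with 1 nM [3H]DPCPX plus 6-8 ligand concentrations for 120 min at 25 °C. Nonspecific binding defined with 1 μM DPCPX. Ki from IC50 by Cheng-Prusoff; geometric means with 95% confidence limits.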

[2] = molecular target: T2, Adenosine receptor A3 (Homo sapiens, UniProt P0DMS8); experiment: Displacement of [3H]MRE 3008F20 from human adenosine A3 receptor expressed in CHO cells after 120 mins by scintillation spectrometry; type: cell-based
T2 sequence (P0DMS8 whole entry): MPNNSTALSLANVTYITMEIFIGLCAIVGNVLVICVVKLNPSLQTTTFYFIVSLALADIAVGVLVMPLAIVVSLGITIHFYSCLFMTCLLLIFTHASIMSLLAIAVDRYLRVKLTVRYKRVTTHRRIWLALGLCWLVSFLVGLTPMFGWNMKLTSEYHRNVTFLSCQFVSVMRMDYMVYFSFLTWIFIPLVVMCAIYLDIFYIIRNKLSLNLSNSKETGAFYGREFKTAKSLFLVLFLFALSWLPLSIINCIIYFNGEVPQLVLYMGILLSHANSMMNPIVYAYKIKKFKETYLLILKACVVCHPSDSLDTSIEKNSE
Method in brief: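 Membranes from hA3 CHO cells (50 μg protein/assay) in 50 mM Tris HCl, 10 mM MgCl2, 1 mM EDTA pH 7.4, adenosine deaminase-treated. Incubated with 1 nM [3H]MRE 3008F20 and 6-8 ligand concentrations, 120 min at 4 °C. Nonspecific defined with 1 μM MRE 3008F20 (~25% of total). GF/B filtration, three ice-cold washes, scintillation counting. Ki via Cheng-Prusoff; geometric mean, 95% confidence limits, n = 3-6.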

[3] = molecular target: T3, Adenosine receptor A1 (Homo sapiens) (UniProt P30542); experiment: Displacement of [3H]DPCPX from human adenosine A1 receptor expressed in CHO cells at =<5000 nM after 120 mins by scintillation spectrometry; type: cell-based; method in brief: as §1
T3 sequence (whole entry): T1 sequence (P30542 whole entry)

[4] = molecular target: T4, Adenosine receptor A2a (Homo sapiens, UniProt P29274); experiment: Displacement of [3H]ZM 241385 from human adenosine A2A receptor expressed in CHO cells at <=5000 nM after 60 mins by scintillation spectrometry; type: cell-based
T4 sequence (P29274 whole entry): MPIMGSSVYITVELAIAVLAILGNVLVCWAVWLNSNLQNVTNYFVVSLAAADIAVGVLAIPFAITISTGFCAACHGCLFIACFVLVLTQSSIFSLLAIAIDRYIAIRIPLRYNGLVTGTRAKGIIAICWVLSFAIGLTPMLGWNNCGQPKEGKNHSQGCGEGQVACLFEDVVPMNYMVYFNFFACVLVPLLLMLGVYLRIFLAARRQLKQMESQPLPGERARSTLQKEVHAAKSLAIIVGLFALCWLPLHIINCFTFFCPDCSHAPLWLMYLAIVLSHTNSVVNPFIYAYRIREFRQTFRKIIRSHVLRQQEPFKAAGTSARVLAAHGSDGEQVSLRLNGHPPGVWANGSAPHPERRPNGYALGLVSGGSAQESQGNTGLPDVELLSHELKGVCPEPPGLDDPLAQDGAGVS

[5] = molecular target: T4, Adenosine receptor A2a; experiment: Displacement of [3H]ZM 241385 from human adenosine A2A receptor expressed in CHO cells after 60 mins by scintillation spectrometry; type: cell-based
[6] = molecular target: Adenosine receptors; A1 & A3 (Homo sapiens) (UniProt P30542+P0DMS8); experiment: Ratio of Ki for human adenosine A1 receptor to Ki for human adenosine A3 receptor
[7] = molecular target: T5, Adenosine receptor A2b (Homo sapiens) (UniProt P29275); experiment: Antagonist activity human adenosine A2B receptor expressed in CHO cells assessed as inhibition of NECA-mediated [3H]cAMP accumulation at =<5000 nM after 150 mins by scintillation counter; type: functional, cell-based
T5 sequence (whole entry): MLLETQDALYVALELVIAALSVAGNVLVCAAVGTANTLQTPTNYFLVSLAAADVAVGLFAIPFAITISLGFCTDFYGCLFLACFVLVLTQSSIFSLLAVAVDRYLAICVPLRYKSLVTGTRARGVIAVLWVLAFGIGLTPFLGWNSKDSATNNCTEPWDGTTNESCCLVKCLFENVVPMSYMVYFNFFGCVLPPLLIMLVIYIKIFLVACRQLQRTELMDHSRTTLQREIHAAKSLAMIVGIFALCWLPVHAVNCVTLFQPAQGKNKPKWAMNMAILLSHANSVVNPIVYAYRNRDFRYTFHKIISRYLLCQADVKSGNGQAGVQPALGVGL
Method in brief: (§2)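 Intact CHO cells expressing hA2B (1 x 10^6 cells/assay), preincubated 10 min at 37 °C in saline buffer pH 7.4 with 2 IU/mL adenosine deaminase and Ro 20-1724. Antagonism of 100 nM NECA-stimulated cAMP rise. Stopped with cold 6% TCA, ether-extracted. cAMP measured by competition binding with [3H]cAMP and beef adrenal binding protein (4 °C, 150 min), charcoal separation, scintillation counting. IC50 by sigmoid nonlinear regression, mean ± SEM.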

[8] = molecular target: T6, Adenosine receptor A2b (Homo sapiens, UniProt P29275); experiment: Antagonist activity human adenosine A2B receptor expressed in CHO cells assessed as inhibition of NECA-mediated [3H]cAMP accumulation after 150 mins by scintillation counter; type: functional, cell-based; method in brief: as §2
T6 sequence (P29275 whole entry): T5 sequence (whole entry)

[9] = molecular target: T2, Adenosine receptor A3; experiment: Antagonist activity human adenosine A3 receptor expressed in CHO cells assessed as blockade of Cl-IB-MECA-mediated inhibition of forskolin-stimulated [3H]cAMP accumulation after 150 mins by scintillation counter; type: functional, cell-based
Method in brief: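 hA3-expressing CHO cells (1 x 10^6 cells/assay), preincubated 10 min at 37 °C in saline buffer pH 7.4 with adenosine deaminase 2 IU/mL and Ro 20-1724. Antagonism of 100 nM Cl-IB-MECA inhibition of cAMP in presence of 1 μM forskolin. Stopped with cold TCA. cAMP by [3H]cAMP competition protein binding (4 °C, 150 min), scintillation counting. IC50 from sigmoid nonlinear regression, mean ± SEM.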

Structure (SMILES)	Ki [1]	Ki [2]	inhibition [3]	inhibition [4]	Ki [5]	Ratio Ki [6]	inhibition [7]	IC50 [8]	IC50 [9]
C=CCN1C(=O)N2CC(C)N=C2c2[nH]c(-c3cc(C)n(C)n3)nc21 (racemic)	> 5 µM	0.0139 µM	13%	1%	> 5 µM	> 359	9%	> 5 µM	
C=CCN1C(=O)N2C[C@@H](C)N=C2c2[nH]c(-c3cc(C)nn3C)nc21	2.51 µM	0.00504 µM		1%	> 5 µM		10%	> 5 µM	0.0359 µM
CC1CN2C(=O)N(Cc3ccccc3)c3nc(-c4cc(OCc5ccccc5)nn4C)[nH]c3C2=N1 (racemic)	2.56 µM	0.0448 µM			2.01 µM	57	13%	> 5 µM	
C=CCN1C(=O)N2CC(C)N=C2c2[nH]c(-c3cc(C)nn3C)nc21 (racemic)	2.04 µM	0.00456 µM		7%	> 5 µM	450	30%	> 5 µM	0.0342 µM
C=CCN1C(=O)N2CC(CC)N=C2c2[nH]c(-c3cc(OC)no3)nc21 (racemic)	3.02 µM	0.00193 µM			1.52 µM		25%	> 5 µM	0.0146 µM
C=CCN1C(=O)N2C[C@H](C)N=C2c2[nH]c(-c3cc(C)nn3C)nc21	1.96 µM	0.00603 µM		4%	> 5 µM		12%	> 5 µM	0.0409 µM
C=CCN1C(=O)N2C[C@@H](CC)N=C2c2[nH]c(-c3cc(OC)nn3C)nc21	2.52 µM	0.00146 µM		13%	> 5 µM		21%	> 5 µM	0.0234 µM
COc1cc(-c2nc3c([nH]2)C2=N[C@H](C)CN2C(=O)N3Cc2ccccc2)n(C)n1	2.55 µM	0.00238 µM		11%	> 5 µM		19%	> 5 µM	0.0159 µM
Cc1cc(-c2nc3c([nH]2)C2=NC(C)CN2C(=O)N3Cc2ccccc2)n(C)n1 (racemic)	> 5 µM	0.0172 µM		1%	> 5 µM	> 290	8%	> 5 µM	
C=CCN1C(=O)N2CC(C)N=C2c2[nH]c(-c3cc(OC)no3)nc21 (racemic)	> 5 µM	0.00358 µM	26%	11%	> 5 µM	> 1400	13%	> 5 µM	0.0242 µM
C=CCN1C(=O)N2CC(C)N=C2c2[nH]c(-c3cc(OCc4ccccc4)nn3C)nc21 (racemic)	> 5 µM	0.0247 µM	47%	25%	> 5 µM	202	17%	> 5 µM	

The next molecules have a lower Ki [1] than those just listed; values first:

Ki [1]	Ki [2]	inhibition [3]	inhibition [4]	Ki [5]	Ratio Ki [6]	inhibition [7]	IC50 [8]	IC50 [9]	Structure (SMILES)
1.68 µM	0.0398 µM			2.13 µM	42	12%	> 5 µM		CCC1CN2C(=O)N(Cc3ccccc3)c3nc(-c4cc(OCc5ccccc5)nn4C)[nH]c3C2=N1 (racemic)
1.2 µM	0.0215 µM		5%	> 5 µM	56	14%	> 5 µM		C=CCN1C(=O)N2CC(CC)N=C2c2[nH]c(-c3cc(OCc4ccccc4)nn3C)nc21 (racemic)
1.9 µM	0.00311 µM		1%	> 5 µM	610	11%	> 5 µM	0.0276 µM	COc1cc(-c2nc3c([nH]2)C2=NC(C)CN2C(=O)N3Cc2ccccc2)n(C)n1 (stereo not given)
1.08 µM	0.00237 µM		15%	> 5 µM		14%	> 5 µM	0.0105 µM	C=CCN1C(=O)N2C[C@H](CC)N=C2c2[nH]c(-c3cc(OC)nn3C)nc21
0.803 µM	0.0126 µM		3%	> 5 µM		10%	> 5 µM		CC[C@@H]1CN2C(=O)N(Cc3ccccc3)c3nc(-c4cc(C)nn4C)[nH]c3C2=N1
0.515 µM	0.00301 µM		8%	> 5 µM	170	20%	> 5 µM	0.0303 µM	C=CCN1C(=O)N2CC(CC)N=C2c2[nH]c(-c3cc(C)nn3C)nc21 (racemic)
0.615 µM	0.0103 µM		5%	> 5 µM	60	20%	> 5 µM		CCC1CN2C(=O)N(Cc3ccccc3)c3nc(-c4cc(C)nn4C)[nH]c3C2=N1 (racemic)
0.405 µM	0.00385 µM		9%	> 5 µM	105	22%	> 5 µM	0.0204 µM	CCC1CN2C(=O)N(Cc3ccccc3)c3nc(-c4cc(OC)nn4C)[nH]c3C2=N1 (racemic)
0.485 µM	0.00271 µM		12%	> 5 µM		18%	> 5 µM	0.0253 µM	CCC1CN2C(=O)N(Cc3ccccc3)c3nc(-c4cc(OC)no4)[nH]c3C2=N1 (racemic)
0.545 µM	0.0132 µM		4%	> 5 µM		13%	> 5 µM		CC[C@H]1CN2C(=O)N(Cc3ccccc3)c3nc(-c4cc(C)nn4C)[nH]c3C2=N1
1.73 µM	0.00252 µM		1%	> 5 µM		22%	> 5 µM	0.0175 µM	COc1cc(-c2nc3c([nH]2)C2=N[C@@H](C)CN2C(=O)N3Cc2ccccc2)n(C)n1
1.53 µM	0.00196 µM		1%	> 5 µM	780	16%	> 5 µM	0.0122 µM	C=CCN1C(=O)N2CC(CC)N=C2c2[nH]c(-c3cc(OC)nn3C)nc21 (racemic)
